≈ marks a conversion by molar mass, not a printed value.
Key:
[1] = Ratio of drug level in brain to plasma in rat at 10 mg/kg, po after 30 mins; assay type: ADME, organism-based; parameters: dose 10 mg/kg, route oral; settings: read-out: BPR
[2] = Plasma concentration in rat at 10 mg/kg, po after 30 mins; assay type: ADME, organism-based; parameters: dose 10 mg/kg, route oral
[3] = Drug level in rat brain at 10 mg/kg, po after 30 mins; assay type: ADME, organism-based; parameters: dose 10 mg/kg, route oral; settings: read-out: Drug uptake
[4] = Selectivity index, ratio of IC50 for rat PDE10A to IC50 for human PDE2A
[5] = target: T1, cAMP and cAMP-inhibited cGMP 3',5'-cyclic phosphodiesterase 10A (Rattus norvegicus, UniProt Q9QYJ6); experiment: Inhibition of rat PDE10A expressed in Sf9 cells incubated for 60 mins using [3H]-cAMP substrate by scintillation counting method
T1 sequence (Q9QYJ6 whole entry): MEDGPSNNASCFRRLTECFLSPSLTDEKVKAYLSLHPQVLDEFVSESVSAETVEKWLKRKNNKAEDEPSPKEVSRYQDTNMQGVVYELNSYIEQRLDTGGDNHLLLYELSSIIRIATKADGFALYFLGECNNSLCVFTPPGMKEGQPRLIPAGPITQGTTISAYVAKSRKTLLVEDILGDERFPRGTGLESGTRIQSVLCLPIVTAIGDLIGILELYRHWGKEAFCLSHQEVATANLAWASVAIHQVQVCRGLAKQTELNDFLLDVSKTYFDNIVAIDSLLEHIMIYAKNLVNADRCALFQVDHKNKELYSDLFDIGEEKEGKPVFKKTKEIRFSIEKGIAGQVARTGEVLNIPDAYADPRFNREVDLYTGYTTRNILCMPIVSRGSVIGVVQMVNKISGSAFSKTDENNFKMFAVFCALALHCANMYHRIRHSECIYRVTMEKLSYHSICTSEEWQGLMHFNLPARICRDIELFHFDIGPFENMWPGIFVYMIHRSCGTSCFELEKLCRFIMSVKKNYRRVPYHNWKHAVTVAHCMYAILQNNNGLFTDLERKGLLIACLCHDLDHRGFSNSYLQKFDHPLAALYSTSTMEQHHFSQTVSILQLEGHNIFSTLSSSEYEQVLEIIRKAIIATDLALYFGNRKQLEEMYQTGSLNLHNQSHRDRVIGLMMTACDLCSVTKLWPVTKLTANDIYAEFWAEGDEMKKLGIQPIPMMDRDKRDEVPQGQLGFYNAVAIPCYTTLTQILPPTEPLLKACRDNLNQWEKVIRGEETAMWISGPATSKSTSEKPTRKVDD

[6] = Tmax in Sprague-Dawley rat at 10 mg/kg, sc; assay type: ADME, organism-based; parameters: dose 10 mg/kg, route subcutaneous; settings: in vivo
Summary of the method: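 Fed male Sprague-Dawley rats (n = 3) were dosed subcutaneously at 10 mg/kg, formulated at 1 mg/mL in 20% HP-β-CD, pH 7.0. Plasma kinetics were followed and reported as mean (SD).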

[7] = Formulatability in 10% beta-HP-CD at pH 3.6; assay type: physicochemical; settings: read-out: Activity
Summary of the method: (§1)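 Formulatability in mg/mL, tested in three vehicles: water at pH 3.6, 10% β-HP-CD at pH 3.6, and 20% HP-β-CD at pH 7.0.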

[8] = target: Dual 3',5'-cyclic-AMP and -GMP phosphodiesterase 11A (Homo sapiens, UniProt Q9HCR9); experiment: Inhibition of human PDE11A4 expressed in Sf9 cells by scintillation counting method
Chain of Dual 3',5'-cyclic-AMP and -GMP phosphodiesterase 11A (Q9HCR9 whole entry): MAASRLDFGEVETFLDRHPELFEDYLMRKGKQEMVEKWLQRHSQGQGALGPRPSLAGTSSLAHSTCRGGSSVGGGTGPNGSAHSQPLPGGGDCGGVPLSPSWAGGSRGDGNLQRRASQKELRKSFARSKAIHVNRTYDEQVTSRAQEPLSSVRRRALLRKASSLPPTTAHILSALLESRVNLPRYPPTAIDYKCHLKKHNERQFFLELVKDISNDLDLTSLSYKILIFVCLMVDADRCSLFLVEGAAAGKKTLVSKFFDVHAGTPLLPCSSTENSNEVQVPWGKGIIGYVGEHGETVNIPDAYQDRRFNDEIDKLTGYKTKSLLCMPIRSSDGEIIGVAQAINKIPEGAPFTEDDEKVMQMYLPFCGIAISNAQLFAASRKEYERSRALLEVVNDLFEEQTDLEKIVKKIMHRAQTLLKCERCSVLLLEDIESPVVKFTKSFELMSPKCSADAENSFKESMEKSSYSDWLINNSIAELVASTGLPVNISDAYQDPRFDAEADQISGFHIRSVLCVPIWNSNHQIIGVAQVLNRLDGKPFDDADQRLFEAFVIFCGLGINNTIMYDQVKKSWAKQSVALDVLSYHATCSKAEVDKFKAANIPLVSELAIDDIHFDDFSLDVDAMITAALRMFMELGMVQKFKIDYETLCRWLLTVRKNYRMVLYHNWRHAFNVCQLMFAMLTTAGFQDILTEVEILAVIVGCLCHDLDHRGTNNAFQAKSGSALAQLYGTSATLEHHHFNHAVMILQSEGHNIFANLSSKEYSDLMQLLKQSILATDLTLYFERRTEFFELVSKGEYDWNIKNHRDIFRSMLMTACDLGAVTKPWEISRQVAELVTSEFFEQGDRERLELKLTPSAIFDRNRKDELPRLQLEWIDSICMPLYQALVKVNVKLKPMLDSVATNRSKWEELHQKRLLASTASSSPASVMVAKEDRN
Summary of the method: (§2)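 IC50 values were calculated from experiments each run at eight concentrations.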

[9] = target: Dual specificity calcium/calmodulin-dependent 3',5'-cyclic nucleotide phosphodiesterase 1A (Homo sapiens, UniProt P54750); experiment: Inhibition of human PDE1A by scintillation counting method; summary of the method: as §2
Chain of Dual specificity calcium/calmodulin-dependent 3',5'-cyclic nucleotide phosphodiesterase 1A (P54750 whole entry): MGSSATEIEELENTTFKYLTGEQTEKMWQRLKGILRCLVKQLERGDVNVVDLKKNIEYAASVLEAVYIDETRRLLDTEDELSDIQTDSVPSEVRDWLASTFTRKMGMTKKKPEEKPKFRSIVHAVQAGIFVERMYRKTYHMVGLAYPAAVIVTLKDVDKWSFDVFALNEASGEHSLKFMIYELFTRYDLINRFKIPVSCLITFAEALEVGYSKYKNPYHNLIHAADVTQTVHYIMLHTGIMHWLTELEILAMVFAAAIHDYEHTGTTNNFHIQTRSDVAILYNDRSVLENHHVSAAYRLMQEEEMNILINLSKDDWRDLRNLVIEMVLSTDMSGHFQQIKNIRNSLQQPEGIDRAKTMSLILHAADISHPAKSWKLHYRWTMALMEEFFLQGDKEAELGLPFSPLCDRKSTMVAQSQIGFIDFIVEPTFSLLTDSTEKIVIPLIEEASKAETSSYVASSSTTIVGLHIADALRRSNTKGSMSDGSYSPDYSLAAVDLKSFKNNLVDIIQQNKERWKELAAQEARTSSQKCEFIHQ

[10] = Ratio of drug level in brain to plasma of Sprague-Dawley rat at 10 mg/kg, sc after 2 hrs; assay type: ADME, organism-based; parameters: dose 10 mg/kg, route subcutaneous; settings: read-out: BPR
Summary of the method: (§3)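 Male Sprague-Dawley rats, fed (n = 3), dosed 10 mg/kg s.c. at 1 mg/mL in 20% HP-β-CD, pH 7.0. Plasma (ng/mL) and brain (ng/g) levels were measured at 0.5, 1, 2, 4, 7 and 24 h, each with SD. The brain/plasma ratio is computed at each time point.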

[11] = tested on: Rattus norvegicus; experiment: In-vivo occupancy at PDE2 in sc dosed Wistar rat brain using [3H]labeled compound in presence of 2.5 mg/kg, sc PDE10 inhibitor MP10; assay type: functional, organism-based; parameters: dose 2.5 mg/kg, route subcutaneous
Summary of the method: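 Male Wistar rats (n = 3 per dose) were dosed s.c., co-administered with MP10 at 2.5 mg/kg s.c. Ex vivo autoradiography was done on brain slices with the tritiated compound. Occupancy is the inhibition of specific [3H] binding relative to vehicle-treated animals, and ED50 was derived against dose.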

[12] = target: Cytochrome P450 2C19 (Homo sapiens, UniProt P33261); experiment: Inhibition of CYP2C19 in human liver microsomes; assay type: ADME
Chain of Cytochrome P450 2C19 (P33261 whole entry): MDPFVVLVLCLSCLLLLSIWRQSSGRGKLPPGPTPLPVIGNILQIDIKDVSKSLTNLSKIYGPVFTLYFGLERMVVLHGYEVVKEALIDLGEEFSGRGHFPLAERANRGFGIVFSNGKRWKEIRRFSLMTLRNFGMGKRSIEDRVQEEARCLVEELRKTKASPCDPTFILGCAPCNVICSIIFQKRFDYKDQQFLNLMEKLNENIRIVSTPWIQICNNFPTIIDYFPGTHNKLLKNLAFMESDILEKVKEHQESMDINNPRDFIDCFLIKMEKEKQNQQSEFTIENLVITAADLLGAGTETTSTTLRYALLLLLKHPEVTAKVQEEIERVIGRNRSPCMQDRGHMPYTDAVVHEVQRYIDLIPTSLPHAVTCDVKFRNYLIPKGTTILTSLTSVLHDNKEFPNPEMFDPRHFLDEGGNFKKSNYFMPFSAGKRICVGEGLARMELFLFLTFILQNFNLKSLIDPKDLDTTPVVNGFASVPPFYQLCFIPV
Summary of the method: (§4)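 CYP2C19 and 3A4 were tested in a human liver microsomal CYP inhibition assay, with IC50 determination.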

[13] = tested on: Brain; experiment: Drug level in Sprague-Dawley rat brain at 10 mg/kg, sc after 24 hrs; assay type: ADME, organism-based; parameters: dose 10 mg/kg, route subcutaneous; settings: in vivo, BLD = below limit of detection; summary of the method: as §3
[14] = target: cGMP-specific 3',5'-cyclic phosphodiesterase (Homo sapiens, UniProt O76074); experiment: Inhibition of human PDE5A3 expressed in Sf9 cells by scintillation counting method; summary of the method: as §2
[15] = Ratio of drug level in brain to plasma of Sprague-Dawley rat at 10 mg/kg, sc after 7 hrs; assay type: ADME, organism-based; parameters: dose 10 mg/kg, route subcutaneous; settings: read-out: BPR; summary of the method: as §3
[16] = Clearance in Sprague-Dawley rat at 2.5 mg/kg, iv; assay type: ADME, organism-based; parameters: dose 2.5 mg/kg, route intravenous; settings: in vivo
Summary of the method: (§5)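 Rats received 2.5 mg/kg i.v. Plasma kinetic parameters (t1/2, Cl, Vdss, AUC0-inf) are reported as mean (SD).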

[17] = Unbound fraction in Sprague-Dawley rat plasma at 10 mg/kg, sc; assay type: ADME, organism-based; parameters: dose 10 mg/kg, route subcutaneous
[18] = Cmax in Sprague-Dawley rat at 10 mg/kg, sc; assay type: ADME, organism-based; parameters: dose 10 mg/kg, route subcutaneous; settings: in vivo
Summary of the method: (§6)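 Male Sprague-Dawley rats, fed (n = 3), given 10 mg/kg s.c. as a 1 mg/mL solution in 20% HP-β-CD, pH 7.0. Plasma kinetic parameters are reported as mean (SD).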

[19] = target: High affinity cGMP-specific 3',5'-cyclic phosphodiesterase 9A (Homo sapiens, UniProt O76083)
Chain of High affinity cGMP-specific 3',5'-cyclic phosphodiesterase 9A (O76083 whole entry): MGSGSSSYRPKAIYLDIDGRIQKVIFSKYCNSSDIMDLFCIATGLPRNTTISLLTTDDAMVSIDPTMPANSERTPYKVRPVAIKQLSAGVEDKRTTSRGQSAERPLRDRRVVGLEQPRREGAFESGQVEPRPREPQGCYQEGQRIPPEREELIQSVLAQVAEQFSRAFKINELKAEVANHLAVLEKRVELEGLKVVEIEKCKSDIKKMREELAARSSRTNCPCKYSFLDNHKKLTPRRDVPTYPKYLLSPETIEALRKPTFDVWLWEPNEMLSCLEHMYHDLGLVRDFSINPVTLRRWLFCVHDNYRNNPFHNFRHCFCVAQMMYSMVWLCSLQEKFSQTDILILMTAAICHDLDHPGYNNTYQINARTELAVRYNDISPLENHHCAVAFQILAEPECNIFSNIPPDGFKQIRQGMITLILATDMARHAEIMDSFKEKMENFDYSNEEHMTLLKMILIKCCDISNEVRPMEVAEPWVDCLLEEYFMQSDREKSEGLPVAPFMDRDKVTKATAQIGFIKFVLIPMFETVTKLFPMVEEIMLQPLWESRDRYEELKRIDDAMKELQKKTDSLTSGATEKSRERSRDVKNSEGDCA

[20] = Unbound fraction in Sprague-Dawley rat brain at 10 mg/kg, sc; assay type: ADME, organism-based; parameters: dose 10 mg/kg, route subcutaneous
[21] = tested on: Plasma; experiment: Plasma concentration in Sprague-Dawley rat at 10 mg/kg, sc after 24 hrs; assay type: ADME, organism-based; parameters: dose 10 mg/kg, route subcutaneous; settings: in vivo, BLD = below limit of detection; summary of the method: as §3
[22] = Ratio of drug level in brain to plasma of Sprague-Dawley rat at 10 mg/kg, sc after 0.5 hrs; assay type: ADME, organism-based; parameters: dose 10 mg/kg, route subcutaneous; settings: read-out: BPR; summary of the method: as §3
[23] = Ratio of drug level in brain to plasma of Sprague-Dawley rat at 10 mg/kg, sc after 1 hr; assay type: ADME, organism-based; parameters: dose 10 mg/kg, route subcutaneous; settings: read-out: BPR; summary of the method: as §3
[24] = tested on: Plasma; experiment: Free drug concentration in Sprague-Dawley rat brain at 10 mg/kg, sc after 1 hr; assay type: ADME, organism-based; parameters: dose 10 mg/kg, route subcutaneous; settings: in vivo
Summary of the method: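 Free brain level at 1 h after a 10 mg/kg s.c. dose. Total brain concentration was corrected with the measured unbound brain fraction (Fub) and the unbound fraction to plasma proteins (Fup).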

[25] = tested on: Salmonella typhimurium; experiment: Mutagenicity in Salmonella typhimurium at <125 ug/mL by Ames-2 test; assay type: toxicity, organism-based; settings: salmonella enterica subsp. enterica serovar typhimurium
Summary of the method: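 In vitro colorimetric bacterial mutagenicity assay, adapted from the AMESII Mutagenicity Assay kit.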

[26] = Formulatability in 20% beta-HP-CD at pH 7.0; assay type: physicochemical; settings: read-out: Activity; summary of the method: as §1
[27] = Volume of distribution at steady state in Sprague-Dawley rat at 2.5 mg/kg, iv; assay type: ADME, organism-based; parameters: dose 2.5 mg/kg, route intravenous; settings: in vivo, read-out: Vdss
Summary of the method: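 Rats received an intravenous injection at 2.5 mg/kg. Plasma kinetics were followed and parameters reported as mean (SD).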

[28] = tested on: Rattus norvegicus; experiment: Effect on cAMP levels in Wistar rat striatum at 10 mg/kg, sc after 1 hr; assay type: functional; settings: route subcutaneous
[29] = Ratio of drug level in brain to plasma of Sprague-Dawley rat at 10 mg/kg, sc after 4 hrs; assay type: ADME, organism-based; parameters: dose 10 mg/kg, route subcutaneous; settings: read-out: BPR; summary of the method: as §3
[30] = Half life in Sprague-Dawley rat at 10 mg/kg, sc; assay type: ADME, organism-based; parameters: dose 10 mg/kg, route subcutaneous; settings: in vivo; summary of the method: as §6
[31] = AUC (0 to infinity) in Sprague-Dawley rat at 2.5 mg/kg, iv; assay type: ADME, organism-based; parameters: time infinity, dose 2.5 mg/kg, route intravenous; settings: plasma; summary of the method: as §5
[32] = target: cGMP-inhibited 3',5'-cyclic phosphodiesterase 3B (Homo sapiens, UniProt Q13370); experiment: Inhibition of human PDE3B by scintillation counting method; summary of the method: as §2
Chain of cGMP-inhibited 3',5'-cyclic phosphodiesterase 3B (Q13370 whole entry): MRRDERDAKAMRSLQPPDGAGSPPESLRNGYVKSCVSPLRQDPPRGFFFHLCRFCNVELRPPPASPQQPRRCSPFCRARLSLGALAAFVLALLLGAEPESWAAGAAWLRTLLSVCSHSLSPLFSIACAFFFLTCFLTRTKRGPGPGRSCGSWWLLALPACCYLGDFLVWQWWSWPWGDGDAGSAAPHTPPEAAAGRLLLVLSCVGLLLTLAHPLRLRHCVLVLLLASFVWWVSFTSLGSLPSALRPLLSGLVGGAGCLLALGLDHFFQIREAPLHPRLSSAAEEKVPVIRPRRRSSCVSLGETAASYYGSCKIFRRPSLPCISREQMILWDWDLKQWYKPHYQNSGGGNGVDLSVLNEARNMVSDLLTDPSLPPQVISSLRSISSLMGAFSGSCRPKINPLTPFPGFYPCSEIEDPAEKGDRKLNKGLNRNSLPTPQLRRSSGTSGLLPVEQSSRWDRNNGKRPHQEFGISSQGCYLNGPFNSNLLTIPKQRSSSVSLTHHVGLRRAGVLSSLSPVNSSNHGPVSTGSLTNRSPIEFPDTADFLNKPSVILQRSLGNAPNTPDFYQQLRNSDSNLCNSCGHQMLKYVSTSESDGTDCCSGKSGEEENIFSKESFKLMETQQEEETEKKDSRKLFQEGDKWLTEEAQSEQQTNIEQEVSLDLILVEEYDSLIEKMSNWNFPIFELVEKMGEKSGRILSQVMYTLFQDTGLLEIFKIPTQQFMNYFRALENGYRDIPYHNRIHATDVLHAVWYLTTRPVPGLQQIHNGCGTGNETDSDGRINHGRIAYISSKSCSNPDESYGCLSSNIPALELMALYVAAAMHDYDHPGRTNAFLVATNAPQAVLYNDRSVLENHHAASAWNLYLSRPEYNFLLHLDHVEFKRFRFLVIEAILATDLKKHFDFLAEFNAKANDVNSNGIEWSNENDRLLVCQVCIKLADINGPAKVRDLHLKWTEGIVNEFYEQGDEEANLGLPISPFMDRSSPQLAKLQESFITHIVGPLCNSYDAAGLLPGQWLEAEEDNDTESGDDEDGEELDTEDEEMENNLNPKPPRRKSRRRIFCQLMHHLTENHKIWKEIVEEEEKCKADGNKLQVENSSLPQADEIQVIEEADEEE

[33] = target: 3',5'-cyclic-AMP phosphodiesterase 4D (Homo sapiens, UniProt Q08499); experiment: Inhibition of human PDE4D by scintillation counting method; summary of the method: as §2
Chain of 3',5'-cyclic-AMP phosphodiesterase 4D (Q08499 whole entry): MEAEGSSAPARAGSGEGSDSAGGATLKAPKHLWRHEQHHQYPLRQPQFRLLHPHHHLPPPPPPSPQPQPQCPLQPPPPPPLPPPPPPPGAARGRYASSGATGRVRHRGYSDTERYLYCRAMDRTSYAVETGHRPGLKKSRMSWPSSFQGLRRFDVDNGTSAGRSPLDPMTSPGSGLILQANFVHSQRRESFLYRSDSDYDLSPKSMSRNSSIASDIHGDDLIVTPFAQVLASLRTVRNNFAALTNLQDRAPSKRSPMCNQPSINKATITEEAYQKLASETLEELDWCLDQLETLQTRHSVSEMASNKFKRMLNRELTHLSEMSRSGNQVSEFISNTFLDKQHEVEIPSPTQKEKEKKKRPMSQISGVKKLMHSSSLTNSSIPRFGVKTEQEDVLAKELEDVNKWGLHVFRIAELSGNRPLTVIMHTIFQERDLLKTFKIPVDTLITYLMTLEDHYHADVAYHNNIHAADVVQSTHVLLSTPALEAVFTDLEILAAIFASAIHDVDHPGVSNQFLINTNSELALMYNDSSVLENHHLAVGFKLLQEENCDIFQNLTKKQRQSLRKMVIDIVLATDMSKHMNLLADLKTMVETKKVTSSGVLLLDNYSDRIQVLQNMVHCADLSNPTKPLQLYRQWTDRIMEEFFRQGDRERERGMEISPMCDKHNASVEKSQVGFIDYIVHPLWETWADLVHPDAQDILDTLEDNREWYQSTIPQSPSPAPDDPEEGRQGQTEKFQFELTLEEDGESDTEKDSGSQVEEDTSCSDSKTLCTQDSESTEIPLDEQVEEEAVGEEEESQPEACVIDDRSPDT

[34] = target: Cytochrome P450 3A4 (Homo sapiens, UniProt P08684); experiment: Inhibition of CYP3A4 in human liver microsomes; assay type: ADME; summary of the method: as §4
[35] = Formulatability in water at pH 3.6; assay type: physicochemical; settings: read-out: Activity; summary of the method: as §1
[36] = Stability in human liver microsomes assessed as parent compound remaining after 15 mins; assay type: ADME; settings: read-out: Stability
Summary of the method: (§7)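 Incubated with human or rat liver microsomes for 15 min. Result is the percent of parent compound remaining.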

[37] = target: High affinity 3',5'-cyclic-AMP phosphodiesterase 7A (Homo sapiens, UniProt Q13946)
Chain of High affinity 3',5'-cyclic-AMP phosphodiesterase 7A (Q13946 whole entry): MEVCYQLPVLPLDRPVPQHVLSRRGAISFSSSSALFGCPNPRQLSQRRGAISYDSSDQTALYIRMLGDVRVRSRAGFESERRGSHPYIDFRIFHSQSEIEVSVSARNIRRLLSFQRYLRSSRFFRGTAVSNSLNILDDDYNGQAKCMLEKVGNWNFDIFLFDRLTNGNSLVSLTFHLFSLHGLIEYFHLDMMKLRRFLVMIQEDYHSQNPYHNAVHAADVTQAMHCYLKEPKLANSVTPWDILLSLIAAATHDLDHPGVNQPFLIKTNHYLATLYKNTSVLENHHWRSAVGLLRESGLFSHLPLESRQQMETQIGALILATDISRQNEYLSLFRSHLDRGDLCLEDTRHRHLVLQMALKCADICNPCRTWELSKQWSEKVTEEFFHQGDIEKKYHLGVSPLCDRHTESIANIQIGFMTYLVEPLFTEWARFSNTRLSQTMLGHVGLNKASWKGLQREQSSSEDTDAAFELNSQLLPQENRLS

[38] = AUC (0 to infinity) in Sprague-Dawley rat at 10 mg/kg, sc; assay type: ADME, organism-based; parameters: time infinity, dose 10 mg/kg, route subcutaneous; settings: plasma; summary of the method: as §6
[39] = target: Phosphodiesterase 6; experiment: Inhibition of human PDE6AB expressed in Sf9 cells by scintillation counting method; summary of the method: as §2
[40] = tested on: Rattus norvegicus; experiment: Increase in cGMP levels in Wistar rat striatum at 10 mg/kg, sc after 1 hr; assay type: functional; settings: route subcutaneous
Summary of the method: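 Rats were dosed 10 mg/kg s.c., and striatal cGMP was measured 1 h later against vehicle-dosed animals. Five independent experiments were run (n = 4–5 each), reported as % of vehicle with range.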

[41] = Half life in Sprague-Dawley rat at 2.5 mg/kg, iv; assay type: ADME, organism-based; parameters: dose 2.5 mg/kg, route intravenous; settings: in vivo; summary of the method: as §5
[42] = Stability in rat liver microsomes assessed as parent compound remaining after 15 mins; assay type: ADME; settings: read-out: Stability; summary of the method: as §7

With `COc1ccc(Cc2nn3c([C@@H](CCCc4ccccc4)[C@@H](C)O)nc(C)c3c(=O)[nH]2)cc1OC` the Kp at 0.5 h [1] was 0.05, the concentration at 0.5 h [2] was 72.9 ng/mL and the concentration at 0.5 h [3] was 3.6 ng/g.
With `Cc1nc2ccc(CN3CCOCC3)cc2n2c(-c3ccccc3Cl)nnc12` the Ratio IC50 [4] was 13.
Work on `COc1ccc(Cl)c(-c2nnc3c(C)nc4ccc(CN5CCOCC5)cc4n23)c1` yielded an IC50 [5] of 0.106 µM.
`CCCCOc1cncc(-c2nnc3c(C)nc4ccc(CN5CCOCC5)cc4n23)c1` showed a Tmax [6] of 40.2 min, a solubility [7] of 15 mg/mL (≈ 34.7 mM) and an IC50 [8] of 2.14 µM. For the same molecule, the IC50 [9] was greater than 10 µM, the Kp at 2 h [10] was 1.1 and the EC50 [11] was 0.021 µM. The ED50 ([11]; sc, route subcutaneous) was 4.3 mg/kg, the IC50 [12] was greater than 10 µM and the Drug uptake [13] was “BLD”. The IC50 [14] was greater than 10 µM, the Kp at 7 h [15] was 0.93 and the clearance [16] was 130 mL/min/kg. The fraction unbound [17] was 0.31, the Cmax [18] was 658 ng/mL and the IC50 [19] was greater than 10 µM. For the same molecule, the fraction unbound [20] was 0.14, the Cp [21] was “BLD” and the Kp at 0.5 h [22] was 1.4. The Kp at 1 h [23] was 1.1, the “Drug uptake(free)” value [24] was 67 nM and the Activity [25] was “Non-toxic”. The solubility [26] was 16 mg/mL (≈ 37 mM), the Vd [27] was 2.7 L/kg and the Activity [28] was 109%. For the same molecule, the Kp at 4 h [29] was 1.1, the half-life [30] was 60 min and the AUC(0-inf) [31] was 305 ng·h/mL. It also gave an IC50 [32] greater than 10 µM, an IC50 [33] greater than 10 µM and an IC50 [34] greater than 10 µM. For the same molecule, the solubility [35] was 4 mg/mL (≈ 9.25 mM), the remaining at 0.25 h [36] was 0% and the IC50 [37] was greater than 10 µM. The AUC(0-inf) [38] was 1670 ng·h/mL, the IC50 [39] was greater than 10 µM and the Activity [40] was 251%. For the same molecule, the half-life [41] was 18.6 min and the remaining at 0.25 h [42] was 0%.
Molecule `Cc1nc2ccc(CN3CCOCC3)cc2n2c(-c3cncc(OC(C)C)c3)nnc12` has an IC50 [5] greater than 10 µM.
